Published values of several laboratories.
Protocols differ between the studies behind these lines. Converted amounts (≈) assume the structure as drawn.

Structure (SMILES) | organism | observed | technique | strain | endpoint | result
CC(C)Oc1c(NC(=O)c2ccc(NC(=O)[C@H](CC(N)=O)NC(=O)c3ccc(NC(=O)c4ccc(C#N)cn4)cc3)cc2)ccc(C(=O)Nc2ccc(C(=O)O)cc2)c1O | Enterobacter cloacae | microbial growth |  | DSM30054 | MIC | > 64 µg/mL
CC(C)OCCNc1nc(Cl)c2c(c1O)C(=O)C1=C(O)[C@]3(O)C(=O)C(C(N)=O)=C(O)[C@@H](N(C)C)[C@@H]3C[C@@H]1C2.Cl.Cl.Cl | Enterobacter cloacae | microbial growth | broth dilution | ATCC13047 | MIC | 32 µg/mL
CCCC[C@H]1CN(CCCC[C@H]2CNC(=N)N2CCc2cccc(C(F)(F)F)c2)C(=N)N1CCCCC1CCCCC1 | Enterobacter cloacae | microbial killing |  |  | MBC | 4.2 µM (≈ 2.48 µg/mL)
Cc1c(CN(C)C(=O)/C=C/c2cnc3c(c2)CC(CCN)C(=O)N3)oc2ccccc12.Cl (centres unmarked) | Enterobacter cloacae | microbial growth | broth dilution |  | MIC | 8 µg/mL
C/C=C(\C)c1cc(O)c(C)c(OC(=O)c2c(C)c(Cl)c(O)c(Cl)c2O)c1 | Enterococcus gallinarum | microbial growth | broth dilution | GALLINARUM | MIC | 8 µg/mL (≈ 20.1 µM)
CO[C@@H](C(N)=O)[C@H](NC(=O)c1ccc(NC(=O)c2ccc(C#N)cc2)cc1)C(=O)Nc1ccc(C(=O)Nc2ccc(C(=O)Nc3ccc(C(=O)O)cc3)c(O)c2OC(C)C)cc1 | Serratia marcescens | microbial growth |  | DSM30121 | MIC | > 64 µg/mL
CCCNc1nc(N(C)C)c2c(c1O)C(=O)C1=C(O)[C@]3(O)C(=O)C(C(N)=O)=C(O)[C@@H](N(C)C)[C@@H]3C[C@@H]1C2.Cl.Cl | Enterobacter cloacae | microbial growth | broth dilution | ATCC13047 | MIC | > 32 µg/mL
CN[C@H](CC(C)C)C(=O)N[C@H]1C(=O)N[C@@H](CC(N)=O)C(=O)N[C@H]2C(=O)N[C@H]3C(=O)N[C@H](C(=O)N[C@H](C(=O)O)c4cc(O)cc(O)c4-c4cc3ccc4O)[C@H](O)c3ccc(c(Cl)c3)Oc3cc2cc(c3O[C@@H]2O[C@H](CO)[C@@H](O)[C@H](O)[C@H]2O[C@H]2C[C@](C)(N)[C@H](O)[C@H](C)O2)Oc2ccc(cc2Cl)[C@H]1O | Enterococcus gallinarum | microbial growth | broth dilution | GALLINARUM | MIC | 4 µg/mL (≈ 2.76 µM)
C/C(=C\c1ccc(C#N)cc1)C(=O)Nc1ccc(C(=O)N[C@@H](CC(N)=O)C(=O)Nc2ccc(C(=O)Nc3ccc(C(=O)Nc4ccc(C(=O)O)cc4)c(O)c3OC(C)C)cc2)cc1 | Serratia marcescens | microbial growth |  | DSM30121 | MIC | > 64 µg/mL
C/C=C(\C)c1cc(OC(=O)c2c(C)c(Cl)c(O)c(Cl)c2O)c(C)c(O)c1C(=O)O | Enterococcus gallinarum | microbial growth | broth dilution | GALLINARUM | MIC | 64 µg/mL (≈ 145 µM)
CN(C)[C@@H]1C(O)=C(C(N)=O)C(=O)[C@@]2(O)C(O)=C3C(=O)c4c(O)c(N)nc(F)c4C[C@H]3C[C@@H]12.Cl.Cl | Enterobacter cloacae | microbial growth | broth dilution | ATCC13047 | MIC | 0.5 µg/mL
